In brackets after ≈: the same amount, converted by molar mass. Activity calls are given as the source filed them. No cut-off for these calls is given here.
Legend:
[1] = Inhibition of trypsin
[2] = Inhibition of chymotrypsin
How it was run: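 Alpha-chymotrypsin type II was made up at 15 U/mL in 50 mM Tris-HCl (pH 7.6). The enzyme and test solution were preincubated at 37 °C for 5 min. Substrate solution was N-succinyl-L-phenylalanyl-p-nitroanilide, 1 mg/mL in buffer. After adding it, absorbance at 405 nm was read at once and again after 30 min at 37 °C.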

[3] = molecular target: Prothrombin (Homo sapiens) (UniProt P00734); test: Inhibition of thrombin at 20 ug/ml
[4] = Inhibition of trypsin at 20 ug/ml

IC50 [1]	IC50 [2]	Activity [3]	Activity [4]	Structure (SMILES)
0.25 µg/mL (≈ 0.253 µM)	–	–	–	CCCCCC(=O)N[C@@H](CCC(=O)O)C(=O)N[C@@H]1C(=O)N[C@@H](CCCNC(=N)N)C(=O)N[C@H]2CC[C@@H](O)N(C2=O)[C@@H](CC(C)C)C(=O)N(C)[C@@H](Cc2ccc(O)cc2)C(=O)N[C@@H](C(C)C)C(=O)O[C@@H]1C [MICROPEPTIN B]
–	1.1 µg/mL (≈ 1.07 µM)	inactive	inactive	CCCCCC(=O)N[C@@H](CCC(=O)O)C(=O)N[C@@H]1C(=O)N[C@@H](Cc2ccc(O)cc2)C(=O)N[C@H]2CC[C@@H](O)N(C2=O)[C@@H](Cc2ccccc2)C(=O)N(C)[C@@H](Cc2ccc(O)cc2)C(=O)N[C@@H](C(C)C)C(=O)O[C@@H]1C [MICROPEPTIN C]
–	1.2 µg/mL (≈ 1.14 µM)	inactive	inactive	CCCCCCCC(=O)N[C@@H](CCC(=O)O)C(=O)N[C@@H]1C(=O)N[C@@H](Cc2ccc(O)cc2)C(=O)N[C@H]2CC[C@@H](O)N(C2=O)[C@@H](Cc2ccccc2)C(=O)N(C)[C@@H](Cc2ccc(O)cc2)C(=O)N[C@@H](C(C)C)C(=O)O[C@@H]1C [MICROPEPTIN D]
–	1 µg/mL (≈ 1.01 µM)	inactive	inactive	CCCCCC(=O)N[C@@H](CCC(=O)O)C(=O)N[C@@H]1C(=O)N[C@@H](Cc2ccc(O)cc2)C(=O)N[C@H]2CC[C@@H](O)N(C2=O)[C@@H](CC(C)C)C(=O)N(C)[C@@H](Cc2ccc(O)cc2)C(=O)N[C@@H](C(C)C)C(=O)O[C@@H]1C [MICROPEPTIN E]
3 µg/mL (≈ 2.85 µM)	–	–	–	CCCCCC(=O)N[C@@H](CCC(=O)O)C(=O)N[C@@H]1C(=O)N[C@@H](Cc2ccc(O)cc2)C(=O)N[C@H]2CC[C@@H](O)N(C2=O)[C@@H](Cc2ccccc2)C(=O)N(C)[C@@H](Cc2c[nH]c3ccccc23)C(=O)N[C@@H](C(C)C)C(=O)O[C@@H]1C [MICROPEPTIN T 1]

Structure (SMILES)	IC50 [1]	IC50 [2]	Activity [3]	Activity [4]
CCCCCCCC(=O)N[C@@H](CCC(=O)O)C(=O)N[C@@H]1C(=O)N[C@@H](Cc2ccc(O)cc2)C(=O)N[C@H]2CC[C@@H](O)N(C2=O)[C@@H](CC(C)C)C(=O)N(C)[C@@H](Cc2ccc(O)cc2)C(=O)N[C@@H](C(C)C)C(=O)O[C@@H]1C [MICROPEPTIN F]	–	1.5 µg/mL (≈ 1.47 µM)	inactive	inactive

From ChEMBL document CHEMBL1151835, “Micropeptins from the freshwater cyanobacterium Microcystis aeruginosa (NIES-100)” (J Nat Prod, 2009)
